Laboratory results: article PMC11255784 (RSC Advances, 2024)

What was measured:
[1] = tested on: Mtb H37Rv strain; assay: Anti-TB activity, Microplate Alamar Blue Assay; assay type: cell-based, Mycobacterium tuberculosis; conditions: MABA, triplicates
[2] = tested on: HEK293T cells; assay: Cytotoxicity studies on HEK293T cell line; assay type: cell-based, human; conditions: for Selective index (SI): HEK293T IC50 versus MIC against Mtb H37Rv; for IC50: Homo sapiens, HEK-293T, read-out: IC50 (HEK293T)
In short: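 Normal human embryonic kidney HEK293T cells were exposed to test compounds over a dose range of 7 to 2000 μM, and cell proliferation was read as OD at 450 nm to give IC50.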

[3] = tested on: Mtb H37Rv; conditions: cited from earlier work
[4] = Mycobacterium tuberculosis, H37RV

Compound	MIC [1, 4]	other results
2-(4-(Phenylglycyl) piperazin-1-yl)-1,8-naphthyridine-3-carbonitrile [ANC-1]		MIC [1]: 25 µg/mL; MIC ([1]; value in brackets): 67.12 µM
N#Cc1cc2cccnc2nc1N1CCN(CC(=O)Nc2ccccc2)CC1 [ANA-1, 2-(4-(3-Cyano-1,8-naphthyridin-2-yl)piperazin-1-yl)-N-phenylacetamide]	12.5 µg/mL	Selective index (SI) [2]: 17; IC50 [2]: 580 ± 20.2 µM
CCc1ccc(NC(=O)CN2CCN(c3nc4ncccc4cc3C#N)CC2)cc1 [ANA-2, 2-(4-(3-Cyano-1,8-naphthyridin-2-yl)piperazin-1-yl)-N-(4-ethylphenyl)acetamide]	25 µg/mL	
Cc1ccc(NC(=O)CN2CCN(c3nc4ncccc4cc3C#N)CC2)cc1C [ANA-3, 2-(4-(3-Cyano-1,8-naphthyridin-2-yl)piperazin-1-yl)-N-(3,4-dimethylphenyl)acetamide]	25 µg/mL	
N#Cc1cc2cccnc2nc1N1CCN(CC(=O)Nc2ccc(F)cc2)CC1 [ANA-4, 2-(4-(3-Cyano-1,8-naphthyridin-2-yl)piperazin-1-yl)-N-(4-fluorophenyl)acetamide]	25 µg/mL	
N#Cc1cc2cccnc2nc1N1CCN(CC(=O)Nc2ccc(Br)cc2)CC1 [ANA-5, N-(4-Bromophenyl)-2-(4-(3-cyano-1,8-naphthyridin-2-yl)piperazin-1-yl)acetamide]	25 µg/mL	
N#Cc1cc2cccnc2nc1N1CCN(CC(=O)Nc2ccccc2F)CC1 [ANA-6, 2-(4-(3-Cyano-1,8-naphthyridin-2-yl)piperazin-1-yl)-N-(2-fluorophenyl)acetamide]	12.5 µg/mL	Selective index (SI) [2]: 23; IC50 [2]: 753 ± 7.63 µM
N#Cc1cc2cccnc2nc1N1CCN(CC(=O)Nc2ccccc2[N+](=O)[O-])CC1 [ANA-7, 2-(4-(3-Cyano-1,8-naphthyridin-2-yl)piperazin-1-yl)-N-(2-nitrophenyl)acetamide]	12.5 µg/mL	Selective index (SI) [2]: 19; IC50 [2]: 571.2 ± 4.45 µM
N#Cc1cc2cccnc2nc1N1CCN(CC(=O)Nc2cccc(C(F)(F)F)c2)CC1 [ANA-8, 2-(4-(3-Cyano-1,8-naphthyridin-2-yl)piperazin-1-yl)-N-(3(trifluoromethyl)phenyl)acetamide]	12.5 µg/mL	
N#Cc1cc2cccnc2nc1N1CCN(CC(=O)Nc2ccc(F)c(F)c2)CC1 [ANA-9, 2-(4-(3-Cyano-1,8-naphthyridin-2-yl)piperazin-1-yl)-N-(3,4-difluorophenyl)acetamide]	25 µg/mL	
N#Cc1cc2cccnc2nc1N1CCN(CC(=O)Nc2cccc([N+](=O)[O-])c2)CC1 [ANA-10, 2-(4-(3-Cyano-1,8-naphthyridin-2-yl)piperazin-1-yl)-N-(3-nitrophenyl)acetamide]	12.5 µg/mL	
N#Cc1cc2cccnc2nc1N1CCN(CC(=O)Nc2ccc([N+](=O)[O-])cc2)CC1 [ANA-11, 2-(4-(3-Cyano-1,8-naphthyridin-2-yl)piperazin-1-yl)-N-(4-nitrophenyl)acetamide]	25 µg/mL	
N#Cc1cc2cccnc2nc1N1CCN(C(=O)c2ccc([N+](=O)[O-])o2)CC1 [ANA-12, 2-(4-(5-Nitrofuran-2-carbonyl)piperazin-1-yl)-1,8-naphthyridine-3-carbonitrile]	6.25 µg/mL	Selective index (SI) [2]: 27; IC50 [2]: 451 ± 20.2 µM
CCc1ccc(NCC(=O)N2CCN(c3nc4ncccc4cc3C#N)CC2)cc1 [ANC-2, 2-(4-((4-Ethylphenyl)glycyl)piperazin-1-yl)-1,8-naphthyridine-3-carbonitrile]	12.5 µg/mL	Selective index (SI) [2]: 11; IC50 [2]: 330 ± 3.4 µM
Cc1ccc(NCC(=O)N2CCN(c3nc4ncccc4cc3C#N)CC2)cc1C [ANC-3, 2-(4-((3,4-Dimethylphenyl)glycyl)piperazin-1-yl)-1,8-naphthyridine-3-carbonitrile]	50 µg/mL	
N#Cc1cc2cccnc2nc1N1CCN(C(=O)CNc2ccc(F)cc2)CC1 [ANC-5, 2-(4-((4-Fluorophenyl)glycyl)piperazin-1-yl)-1,8-naphthyridine-3-carbonitrile]	25 µg/mL	

Compound	MIC [1, 4]	other results
N#Cc1cc2cccnc2nc1N1CCN(C(=O)CNc2ccc(Cl)cc2)CC1 [ANC-6, 2-(4-((4-Chlorophenyl)glycyl)piperazin-1-yl)-1,8-naphthyridine-3-carbonitrile]	25 µg/mL	
N#Cc1cc2cccnc2nc1N1CCN(C(=O)CNc2ccc(Br)cc2)CC1 [ANC-7, 2-(4-((4-Bromophenyl)glycyl)piperazin-1-yl)-1,8-naphthyridine-3-carbonitrile]	25 µg/mL	
N#Cc1cc2cccnc2nc1N1CCN(C(=O)CNc2ccccc2F)CC1 [ANC-8, 2-(4-((2-Fluorophenyl)glycyl)piperazin-1-yl)-1,8-naphthyridine-3-carbonitrile]	25 µg/mL	
N#Cc1cc2cccnc2nc1N1CCN(C(=O)CNc2ccccc2I)CC1 [ANC-9, 2-(4-((2-Iodophenyl)glycyl)piperazin-1-yl)-1,8-naphthyridine-3-carbonitrile]	25 µg/mL	
N#Cc1cc2cccnc2nc1N1CCN(C(=O)CNc2ccc(Br)cc2[N+](=O)[O-])CC1 [ANC-10, 2-(4-((4-Bromo-2-nitrophenyl)glycyl)piperazin-1-yl)-1,8-naphthyridine-3-carbonitrile]	> 50 µg/mL	
N#Cc1cc2cccnc2nc1N1CCN(C(=O)CNc2cccc(Cl)c2)CC1 [ANC-11, 2-(4-((3-Chlorophenyl)glycyl)piperazin-1-yl)-1,8-naphthyridine-3-carbonitrile]	50 µg/mL	
N#Cc1cc2cccnc2nc1N1CCN(C(=O)CNc2cccc(C(F)(F)F)c2)CC1 [ANC-12, 2-(4-((3-(Trifluoromethyl)phenyl)glycyl)piperazin-1-yl)-1,8-naphthyridine-3-carbonitrile]	25 µg/mL	
N#Cc1cc2cccnc2nc1N1CCN(C(=O)CNc2ccc(Cl)cc2Cl)CC1 [ANC-13, 2-(4-((2,4-Dichlorophenyl)glycyl)piperazin-1-yl)-1,8-naphthyridine-3-carbonitrile]	50 µg/mL	
N#Cc1cc2cccnc2nc1N1CCN(C(=O)CNc2ccc(F)c(F)c2)CC1 [ANC-14, 2-(4-((3,4-Difluorophenyl)glycyl)piperazin-1-yl)-1,8-naphthyridine-3-carbonitrile]	> 50 µg/mL	
N#Cc1cc2cccnc2nc1N1CCNCC1 [ANI-1, 2-(Piperazin-1-yl)-1,8-naphthyridine-3-carbonitrile]	25 µg/mL	
N#Cc1cc2cccnc2nc1N1CCN(C(=O)CCl)CC1 [ANI-2, 2-(4-(2-Chloroacetyl)piperazin-1-yl)-1,8-naphthyridine-3-carbonitrile]	25 µg/mL	
CC[C@@H](CO)NCCN[C@@H](CC)CO [Ethambutol, reference compound]	6.25 µg/mL	
NNC(=O)c1ccncc1 [Isoniazid, reference compound]	0.36 µg/mL	
CO[C@H]1/C=C/O[C@@]2(C)Oc3c(C)c(O)c4c(O)c(c(/C=N/N5CCN(C)CC5)c(O)c4c3C2=O)NC(=O)/C(C)=C\C=C\[C@H](C)[C@H](O)[C@@H](C)[C@@H](O)[C@@H](C)[C@H](OC(C)=O)[C@@H]1C [Rifampicin, reference compound]	3.13 µg/mL	inhibition against Mtb H37Rv [3]: 98%
Nc1ccc(C(=O)O)c(O)c1 [p-Amino salicylic acid, reference compound]	12.5 µg/mL	
